Measurements gathered from unrelated publications.
Lines come from different studies, so protocols differ.
Target: Tyrosine-protein kinase Yes (YES1, Homo sapiens, UniProt P07947)

SMILES	observed	technique	tested at	remaining binding
O=C(NCCCN1CCOCC1)c1ccc(Nc2nccc(-c3cc4ccccc4s3)n2)cc1	binding	competition with immobilised ligand	1 µM	91%
COc1cnc(Nc2cccc(S(N)(=O)=O)c2)nc1N1CCN(c2ccccc2)C(=O)C1	binding	competition with immobilised ligand	1 µM	100%
Nc1ncc2c(n1)-c1c([nH]c3ccc(C#CC4CC4)cc13)CCCC2	binding	competition with immobilised ligand	1 µM	100%
COc1ccc2cc(OCC3(C(=O)O)CN(C(=O)c4ccc(F)cc4)C3)ccc2c1	cell-free assay	competition with immobilised ligand	1 µM	100%
c1cncc(-c2cccc(Nc3nccc(NC4CCCCC4)n3)c2)c1	binding	competition with immobilised ligand	10 µM	28%
O=C(NCCCN1CCOCC1)c1ccc(Nc2ncc(Cl)c(-c3ccc(Cl)s3)n2)cc1	binding	competition with immobilised ligand	1 µM	76%
C[C@H](NC(=O)c1cnc2n1[C@](C)(Cc1ccc(C#N)cc1)C(=O)N2c1cc(Cl)c(F)c(Cl)c1)C(=O)NC1(c2ccccn2)CC1	cell-free assay	competition with immobilised ligand	1 µM	100%
N[C@H]1CCN(c2nccc(-c3cnn4ncccc34)n2)C1	binding	–	1 µM	91%
CC(=O)C1=C(C)N(c2cccc(C(F)(F)F)c2)C(=O)N[C@@H]1c1ccc(C#N)nc1	cell-free assay	competition with immobilised ligand	1 µM	81.1%
C[C@@H]1CCN(c2nccc(-c3cnn4ncccc34)n2)C1	binding	–	1 µM	100%
O=C(c1ccc(Nc2ncc(Cl)c(-c3ccc(Cl)s3)n2)cc1)N1CCC(N2CCCC2)CC1	binding	competition with immobilised ligand	1 µM	55%
CCC(=N\O)/C(C)=C/c1ccc(F)cc1	cell-free assay	competition with immobilised ligand	1 µM	87%
COc1ccnn2ncc(-c3ccnc(N(C)C)n3)c12	binding	–	1 µM	100%
CN1CCN(c2ccc(Nc3nccc(-c4ccccc4)n3)cc2C(F)(F)F)CC1	binding	–	10 µM	56%
Cc1c(C(=O)O)cc(-c2ccc(C3CCNCC3)cc2)c2ccc(-c3ccc(C(F)(F)F)cc3)cc12	cell-free assay	competition with immobilised ligand	1 µM	100%
Cc1ccc(-n2nc(C(C)(C)C)cc2NC(=O)Nc2ccc(-n3c(N)c(C(N)=O)c4nc5ccc(NCCCN)cc5nc43)cc2)cc1	cell-free assay	competition with immobilised ligand	1 µM	1.9%
c1cnn2ncc(-c3ccnc(N4CCC45COC5)n3)c2c1	binding	–	1 µM	72%
O=C(Nc1c[nH]nc1C(=O)NC1CCNCC1)c1cc(F)cc(F)c1	binding	competition with immobilised ligand	1 µM	100%
Cc1c(NC(=O)c2cc(C(N)=O)nc3cc(F)ccc23)c(C(F)(F)F)nn1Cc1ccc(C#N)cc1	cell-free assay	competition with immobilised ligand	1 µM	66%
CN(C)c1nccc(-c2cnn3ncccc23)n1	binding	–	1 µM	78%
FC(F)(F)Oc1cccc(-c2cnc3ccc(-c4ccncc4)nn23)c1	binding	competition with immobilised ligand	5 µM	81%
F[C@@H]1CCN(c2nccc(-c3cnn4ncccc34)n2)C1	binding	–	1 µM	90%
CC(=O)Nc1c(C(C)=O)c(=O)n(C)c2nc(-c3ccc(Cl)cc3Cl)c(-c3ccc(Cl)cc3)cc12	cell-free assay	competition with immobilised ligand	1 µM	100%
CN(C)c1nccc(-c2cnc3ncccn23)n1	binding	–	1 µM	88%
C=CC(=O)N1CCC(C(=O)NCC(=O)N2CCN(c3nc(-c4cnc(N)nc4C(F)F)nc(N4CCOCC4)n3)CC2)CC1	binding	competition with immobilised ligand	1 µM	97%
